Results on one molecule are retold here after ChEMBL document CHEMBL5032502, “Syntheses, Biological Evaluations, and Mechanistic Studies of Benzo[c][1,2,5]oxadiazole Derivatives as Potent PD-L1 Inhibitors with In Vivo Antitumor Activity” (J Med Chem, 2021).

By IC50 is commonly meant the concentration that gives 50% inhibition. One may read the half-life as how long it takes for the measured level to halve. A higher half-life goes with slow decline. As usually defined, the Tmax is the time at which the peak concentration occurs. By AUC(0-t) is commonly meant exposure summed from dosing to a finite time, without extrapolation to infinity. Read a low AUC(0-t) as low exposure. Broadly, the bioavailability is dose-corrected exposure relative to a reference, in per cent. A high value points to good availability. In general, clearance refers to the volume of plasma or blood freed of the substance per unit of time. Low values mean inefficient removal, high ones efficient removal.

The target in series [1] is Programmed cell death protein 1/Programmed cell death 1 ligand 1 (Homo sapiens, UniProt Q9NZQ7). Description: Inhibition of human PD-1/PD-L1 interaction assessed as blockade activity incubated for 15 mins by HTRF assay. In kind it is protein-complex assay. The essentials: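 Tag1-PD-L1 and Tag2-PD-1 proteins preincubated with compound (0.1 nM to 10 μM, triplicate) 15 min at room temperature, then anti-Tag1-Eu³⁺/anti-Tag2-XL665 added for 2 h at room temperature. Excitation 337 nm, emission 665 and […]. Signal taken as 665/615 ratio ×10 000; IC50 fitted from inhibition rates.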
Sequence of Programmed cell death protein 1/Programmed cell death 1 ligand 1 (Q15116 whole entry): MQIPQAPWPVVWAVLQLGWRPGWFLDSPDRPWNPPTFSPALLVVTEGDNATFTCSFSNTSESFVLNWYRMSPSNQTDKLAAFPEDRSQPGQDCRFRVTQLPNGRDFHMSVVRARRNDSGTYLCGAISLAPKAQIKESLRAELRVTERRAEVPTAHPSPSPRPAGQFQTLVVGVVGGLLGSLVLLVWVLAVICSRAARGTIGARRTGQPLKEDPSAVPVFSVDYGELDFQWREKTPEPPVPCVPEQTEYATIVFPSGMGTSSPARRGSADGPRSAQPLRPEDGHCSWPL
Sequence of Programmed cell death protein 1/Programmed cell death 1 ligand 1 (Q9NZQ7 whole entry): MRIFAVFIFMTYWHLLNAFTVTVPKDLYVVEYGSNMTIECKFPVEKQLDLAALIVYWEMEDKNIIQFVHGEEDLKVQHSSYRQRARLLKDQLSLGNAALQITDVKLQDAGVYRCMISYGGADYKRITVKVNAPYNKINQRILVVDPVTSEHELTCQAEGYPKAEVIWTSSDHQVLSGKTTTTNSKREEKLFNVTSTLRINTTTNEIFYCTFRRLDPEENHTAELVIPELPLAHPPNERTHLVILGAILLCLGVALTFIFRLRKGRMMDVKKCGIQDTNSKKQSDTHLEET
On the technique in general: TR-FRET usually uses a lanthanide donor and a delayed reading to cut background.

The nature of series [2]: Half life in Sprague-Dawley rat at 9 mg/kg, iv measured upto 24 hrs by LC-MS analysis. In kind it is ADME, organism-based. Conditions: in vivo. The essentials: (§1)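 Male animals fasted 12 h before dosing. Plasma levels measured by LC-MS, with the prodrug quantified as the parent acid. Mean ± SEM, n = 3.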
A short description of series [3]: Tmax in Sprague-Dawley rat at 9 mg/kg, iv measured upto 24 hrs by LC-MS analysis. The format is ADME, organism-based. Conditions: in vivo. The essentials: (§2)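 Male Sprague-Dawley rats or C57BL/6 mice fasted 12 h before dosing, given oral (po) or intravenous (iv) doses. Plasma levels measured by LC-MS. Parameters reported as mean ± SEM, n = 3.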
A short description of series [4]: AUC (0 to t) in Sprague-Dawley rat at 45 mg/kg, po measured upto 24 hrs by LC-MS analysis. Also on record: route oral, dose 45 mg/kg, time <=24. The conditions noted are these: in vivo. The format is ADME, organism-based. The essentials:
as §1

Series [5] is described as follows: Oral bioavailability in Sprague-Dawley rat at 45 mg/kg measured upto 24 hrs by LC-MS analysis. The format is ADME, organism-based. Conditions: in vivo. The method in brief: as §2
A short description of series [6]: Subacute toxicity in C57BL/6 mouse assessed as mortality at 2000 mg/kg, po observed for 30 days. The format is organism-based. Conditions: in vivo, 720 h, time 30 day.
Series [7] can be described thus: Toxicity in C57BL/6 mouse assessed as effect on creatinine kinase level at 2000 mg/kg, po observed for 30 days. The format is organism-based. Conditions: in vivo, 720 h, time 30 day.
A short description of series [8]: Toxicity in C57BL/6 mouse assessed as effect on BUN level at 2000 mg/kg, po observed for 30 days. The conditions noted are these: in vivo, 720 h, time 30 day. The format is organism-based.
Series [9] deals with B16-F10. Description: Antitumor activity against mouse B16-F10 cells implanted in C57BL/6 mouse assessed as tumor growth inhibition at 15 mg/kg, po measured after 18 days. The format is functional. The conditions noted are these: 432 h, time 18 day, read-out: TGI. The essentials: (§3)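 Female C57BL/6J mice, 8 weeks old, injected dorsally with 1 × 10⁶ B16-F10 cells in PBS. Daily oral gavage started the same day (day 1), in 0.5% CMC-Na vehicle. Tumour size and body weight recorded daily, volume = 0.5 × L × W². Sacrifice on day 18, tumours excised and weighed. TGI = (1 − Vt/Vv) × 100.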

For series [10], the system named is B16-F10. Description: Antitumor activity against mouse B16-F10 cells implanted in C57BL/6 mouse assessed as tumor weight at 15 mg/kg, po measured after 18 days (reference value: 1.76 gm). The format is functional. The conditions noted are these: time 18 day. The method in brief:
as §3

The subject of series [11] is MC-38. Description: Antitumor activity against mouse MC38 cells implanted in C57BL/6 mouse assessed as tumor growth inhibition at 150 mg/kg, po measured after 14 days. The format is functional. Conditions: MC-38, po, 336 h, time 14 day, read-out: TGI.
For series [12], the system named is MC-38. Description: Antitumor activity against mouse MC38 cells implanted in C57BL/6 mouse assessed as tumor growth inhibition at 300 mg/kg, po measured after 14 days. The format is functional. Conditions: MC-38, po, 336 h, time 14 day, read-out: TGI.
Series [13] deals with MC-38. As to the kind of experiment: Antitumor activity against mouse MC38 cells implanted in C57BL/6 mouse assessed as tumor growth inhibition at 300 mg/kg, po measured after 18 days. The format is functional. The conditions noted are these: MC-38, po, 432 h, time 18 day, read-out: TGI. The method in brief: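 Female C57BL/6J mice, 8 weeks old, injected dorsally with 1 × 10⁶ MC38 cells in PBS. At 50 mm³, randomized to CMC-Na vehicle, 50, 150 or 300 mg/kg by daily oral gavage. Tumours measured every two days, volume = 0.5 × L × W². Sacrifice after 18 days of treatment. TGI = (1 − Vt/Vv) × 100. n = 8−10.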

Series [14] deals with MC-38. As to the kind of experiment: Antitumor activity against PD-L1 humanized mouse MC38 cells implanted in PD-L1 humanized C57BL/6 mouse assessed as tumor growth inhibition at 25 mg/kg, po measured after 30 days. Conditions: MC-38, po, 720 h, time 30 day, read-out: TGI. In kind it is functional. The essentials: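 PD-L1-humanized C57BL/6 mice given 1 × 10⁶ MC38-hPD-L1(Tg)-mPDL1(KO) cells in the right flank. Once tumours reached 50 mm³, randomized into three groups: CMC-Na vehicle, 25 or 50 mg/kg by daily oral gavage for 30 days. TGI from mean tumour volume of treated versus vehicle groups. n = 6.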

Series [15] deals with MC-38. Description: Antitumor activity against PD-L1 humanized mouse MC38 cells implanted in PD-L1 humanized C57BL/6 mouse assessed as tumor growth inhibition at 25 mg/kg, po measured after 27 days. The format is functional. Conditions: MC-38, po, 648 h, time 27 day, read-out: TGI. The essentials: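 Female PD-L1-humanized C57BL/6 mice, 6 weeks old, injected in the right flank with 1 × 10⁶ MC38-hPD-L1(Tg)-mPDL1(KO) cells in PBS. At 50 mm³ tumours, animals randomized to 0.5% CMC-Na vehicle or drug by daily oral gavage. Tumours measured twice weekly, volume = 0.5 × L × W². Sacrifice on day 27. TGI = (1 − Vt/Vv) × 100. n = 8.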

The subject of series [16] is MC-38. As to the kind of experiment: Antitumor activity against mouse MC38 cells xenografted in C57BL/6 mouse assessed as increase in CD3 positive T cells at 25 mg/kg, po by flow cytometry analysis. The format is functional, organism-based. The essentials: (§4)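 Tumours taken from PD-L1-humanized mice carrying MC38-hPD-L1 tumours and dosed orally at 5 or 25 mg/kg daily. Tissue digested to single cells, red cells lysed with ACK buffer, Fc blocked. Surface stain 60 min for CD45, CD3, CD4, CD8, CD335, CD11b, Ly6G, Ly6C and F4/80, with a viability dye. Intracellular FOXP3 stain after permeabilization. Mean ± SEM, n = 7−8, one-way ANOVA.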

The test system of series [17] is MC-38. As to the kind of experiment: Antitumor activity against mouse MC38 cells xenografted in C57BL/6 mouse assessed as increase in NK cells at 25 mg/kg, po by flow cytometry analysis. In kind it is functional, organism-based. The essentials: as §4
On the technique in general: Flow cytometry measures light scatter and fluorescence of single cells or particles in a stream.

In series [18] the test system is MC-38. As to the kind of experiment: Antitumor activity against mouse MC38 cells xenografted in C57BL/6 mouse assessed as reduction in gMDSC cells at 25 mg/kg, po by flow cytometry analysis. The format is functional, organism-based. The method in brief:
as §4

The test system of series [19] is MC-38. As to the kind of experiment: Antitumor activity against mouse MC38 cells xenografted in C57BL/6 mouse assessed as reduction in macrophages at 25 mg/kg, po by flow cytometry analysis. In kind it is functional, organism-based. The method in brief: as §4
The test system of series [20] is MC-38. As to the kind of experiment: Antitumor activity against mouse MC38 cells xenografted in C57BL/6 mouse assessed as change in regulatory T cells at 25 mg/kg, po by flow cytometry analysis. In kind it is functional, organism-based. The essentials:
as §4

The nature of series [21]: Clearance in C57BL/6 mouse at 2 mg/kg, iv measured upto 24 hrs by LC-MS analysis. In kind it is ADME, organism-based. The conditions noted are these: in vivo. The method in brief:
as §1

Series [22] in a line: Tmax in C57BL/6 mouse at 10 mg/kg, po measured upto 24 hrs by LC-MS analysis. In kind it is ADME, organism-based. The conditions noted are these: in vivo. The method in brief: as §2
Series [23] in a line: Oral bioavailability in C57BL/6 mouse at 10 mg/kg measured upto 24 hrs by LC-MS analysis. In kind it is ADME, organism-based. The conditions noted are these: in vivo. The method in brief: as §2
A short description of series [24]: Subacute toxicity in C57BL/6 mouse assessed as organ weight change po observed for 30 days. The conditions noted are these: in vivo, 720 h.

Active and inactive are the calls of the source. No cut-off for these calls is given here.

As for `CCOC(=O)[C@@H](CO)NCc1cc(Cl)c(OCc2cccc(-c3ccccc3)c2Br)cc1OCc1ccc2nonc2c1.Cl`, in series [1], the 50% inhibitory concentration (IC50) was determined as 426 nM. In addition, the half-life in series [2] is 5.02 h. Also, the Tmax in series [3] came to 4.8 min; in series [22], 1 h. The AUC(0-t) at 24 h in series [4] came to 2860 ng·h/mL. Moreover, the bioavailability in [5] was determined as 9.12%; in series [23], 7.7%. Also, the Activity entry in series [6] is “Non-Toxic”; in [7] it was “Non-Toxic”; in series [8], “Non-Toxic”; in the series on B16-F10 [10], 1.27 g; in series [24], “Non-Toxic”. In the series on B16-F10 [9], the inhibition in vivo at 15 mg/kg came to 45.8%. In the series with MC-38 [11], the inhibition in vivo at 150 mg/kg is 58.2%. The inhibition in vivo at 300 mg/kg with MC-38 [12] was 36.5%; in the series with MC-38 [13], 48.9%. For the same molecule, the results for the inhibition in vivo at 25 mg/kg in the series on MC-38 [14] and in the series on MC-38 [15] were 44.2% and 32.5%, respectively. For the same molecule, the result in the series on MC-38 [16], with MC-38 [17], in the series on MC-38 [18] and in the series with MC-38 [19] was Active. Also, the outcome in the series with MC-38 [20] was inactive. The molecule further gave a clearance in series [21] of 28.7 mL/min/kg.
